High-throughput results (PubChem)
An excerpt weighted towards active compounds, which were near 4.2% of everything screened.
SKKanGAS inh: SKKanGAS growth inhibition. inhibition, % at 7.5 µM. AID 1662. 1.3% of 300,000 active. S. pyogenes SKKanGAS, kanamycin growth, BacTiter-Glo, 6 h;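 active = mean replicate score, as percent of positive control median, at least 50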;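 also: strain carries kanamycin resistance gene driven by streptokinase promoter and grows in 40 µg/ml kanamycin; loss of luminescence reflects streptokinase promoter inhibition or plain growth inhibition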
WT yeast gro inh: growth inhibition of WT yeast, mitochondrial fusion screen; 2.1% of 190,000 active; mitochondrial fusion phenotypic screen, WT strain; inhibition, % at 10 µM; in the data active = inhibition above about 58%; tested in S. cerevisiae
Ins promoter up: MIN6 insulin promoter up-regulation; z-score at 5 µM; 0.3% of 190,000 active; MIN6 insulin promoter-GFP reporter, high-content imaging; active compounds read high;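 active = z-score above 3 at 5 µM with at least 500 cells counted in the well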
Rad51 HR inh: blocks human Rad51 in homologous recombination; Q06609; hRad51 DNA strand exchange, fluorescence dequenching; inhibition, % at 10 µM; 0.085% of 200,000 active;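 active = inhibition above 40% at the single screening dose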
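System: human Rad51 nucleoprotein filaments preassembled on unlabelled ssDNA. Reagent: labelled 47-mer dsDNA for strand exchange. Schedule: 30-min compound preincubation and 15-min exchange, both room temperature. Measured by: FRET fluorescence dequenching, excitation 485 nm, emission 520 nm. Read-out: Fluorescence-based percent inhibition, control- and blank-normalised. Benchmarks: plate controls and plate blanks.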
Cl transport mod: modulates chloride dependent transport by human KCC2. Q9H2X9. KCC2 cells, thallium flux FluoZin-2 fluorescence. B-score of Tl+ flux slope (higher = more flux/activation; lower = inhibition) at 10 µM. 2.2% of 190,000 active;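 active = thallium flux slope and its plate-corrected score both differing from the plate sample mean at a set confidence after two filtering rounds, in either direction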;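 also: slope of fluorescence scaled to starting intensity during 10 to 20 s after thallium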
Target sequence (Q9H2X9 whole entry, looked up): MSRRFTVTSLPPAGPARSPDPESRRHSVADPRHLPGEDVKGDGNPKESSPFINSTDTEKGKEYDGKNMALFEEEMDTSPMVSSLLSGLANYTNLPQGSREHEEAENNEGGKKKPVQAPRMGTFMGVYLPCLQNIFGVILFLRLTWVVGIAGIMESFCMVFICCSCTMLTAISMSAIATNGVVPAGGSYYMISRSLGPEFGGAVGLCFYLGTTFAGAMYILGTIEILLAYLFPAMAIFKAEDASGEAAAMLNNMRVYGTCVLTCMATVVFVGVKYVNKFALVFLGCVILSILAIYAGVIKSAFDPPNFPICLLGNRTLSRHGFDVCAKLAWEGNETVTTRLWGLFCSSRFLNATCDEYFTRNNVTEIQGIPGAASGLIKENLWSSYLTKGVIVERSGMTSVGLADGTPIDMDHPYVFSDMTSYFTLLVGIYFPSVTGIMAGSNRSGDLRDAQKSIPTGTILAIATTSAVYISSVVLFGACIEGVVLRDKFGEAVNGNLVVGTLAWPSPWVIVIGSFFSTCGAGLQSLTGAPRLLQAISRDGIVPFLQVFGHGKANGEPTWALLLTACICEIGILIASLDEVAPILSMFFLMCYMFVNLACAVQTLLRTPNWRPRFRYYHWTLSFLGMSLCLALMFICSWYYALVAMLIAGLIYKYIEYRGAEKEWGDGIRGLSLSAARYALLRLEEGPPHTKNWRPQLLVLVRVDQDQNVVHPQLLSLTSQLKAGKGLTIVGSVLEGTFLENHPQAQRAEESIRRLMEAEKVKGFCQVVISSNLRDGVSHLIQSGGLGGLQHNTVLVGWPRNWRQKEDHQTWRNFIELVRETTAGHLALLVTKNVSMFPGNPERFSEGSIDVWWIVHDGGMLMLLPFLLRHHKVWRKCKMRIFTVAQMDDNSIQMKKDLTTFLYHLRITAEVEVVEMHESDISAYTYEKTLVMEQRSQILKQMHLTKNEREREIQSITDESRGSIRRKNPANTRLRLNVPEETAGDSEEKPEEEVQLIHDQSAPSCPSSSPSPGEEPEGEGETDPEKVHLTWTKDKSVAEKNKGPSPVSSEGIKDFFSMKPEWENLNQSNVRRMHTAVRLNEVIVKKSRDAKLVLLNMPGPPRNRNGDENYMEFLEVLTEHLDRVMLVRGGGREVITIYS
Autophagy mod: autophagy modulation, high-content screen. calls only at 10 µM (by protocol). 0.98% of 190,000 active. MEF GFP-LC3 puncta imaging; test concentration mostly 10 µM. AID 463193;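 active = percentage of spot-positive cells more than 3 SD above its plate mean, without a fluorescence outlier flag or 80% toxicity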
Of the large screens only hits and unclear results are named; the others gave an inactive call.

CCOc1cc(/C=N/Nc2nc(Nc3ccccc3)nc(N3CCCCC3)n2)ccc1OCC(=O)O	none
CCOC(=O)Cn1nc(C)c(NC(=O)COc2ccccc2[N+](=O)[O-])c1C	none
Cc1cccn2c(=O)c(/C=C(\C#N)S(=O)(=O)c3ccccc3)c(Oc3ccc(Cl)cc3)nc12	WT yeast gro inh 59.9
CCN=C1SC(CC(=O)NCc2ccccc2)C(=O)N1CC (stereo not drawn)	none
CCOC(=O)N1CCN(C(=O)C2CCCN(Cc3nc(-c4ccc(Cl)cc4)oc3C)C2)CC1 (stereo not drawn)	Autophagy mod active (no result: Rad51 HR inh)
Cc1csc(SCC(=O)Nc2ccccc2[N+](=O)[O-])n1	none (no result: Ins promoter up)
CCN1C(=O)/C(=C/C=C2/SCCN2C)SC1=S	none
CC(C)COc1ccc(CNC(=S)NCc2ccccc2)cc1	WT yeast gro inh 69
COc1ccc(-c2csc3nc(C)nc(N4CCN(c5ccc(C(C)=O)cc5)CC4)c23)cc1OC	none
CCN(CC)S(=O)(=O)c1ccc(C(=O)N(c2ccc(C)cc2)C2C=CS(=O)(=O)C2)cc1 (stereo not drawn)	none
Cc1noc(C)c1S(=O)(=O)Nc1ccc(C(=O)N2CCC(C)CC2)cc1	none (no result: SKKanGAS inh, Rad51 HR inh)
S=C(NCc1ccco1)NCC(c1ccco1)N1CCCCC1 (stereo not drawn)	none (no result: Rad51 HR inh)
Cc1nc(Cl)c(Cl)n1CCOc1ccccc1	none (no result: WT yeast gro inh, Autophagy mod)
COc1c(N2CCNC(C)C2)c(F)cc2c(=O)c(C(=O)O)cn(C3CC3)c12 (stereo not drawn)	SKKanGAS inh 105.4 (no result: WT yeast gro inh, Ins promoter up, Cl transport mod, Autophagy mod)
COc1ccc(S(=O)(=O)c2ccc(O)cc2)cc1	none
CC1CCCCN1CC(O)COCCC12CC3CC(CC(C3)C1)C2 (stereo not drawn)	Autophagy mod active
COc1ccccc1C(=O)CSc1ccccn1	Autophagy mod active
Cc1cccc(C)c1NC(=O)CN(C)CC(=O)Nc1sc2c(c1C(N)=O)CCC2	SKKanGAS inh 50 (no result: WT yeast gro inh, Ins promoter up, Rad51 HR inh, Cl transport mod, Autophagy mod)
CSc1nnc(-c2cc3c(s2)-c2ccccc2CC3)o1	none
NC1CCN(c2c(F)cc3c(=O)c(C(=O)O)cn(C4CC4)c3c2Cl)C1 (stereo not drawn)	SKKanGAS inh 73.9 (no result: WT yeast gro inh, Autophagy mod)
COc1ccc(NC(=O)c2nc3ccccc3s2)cc1	none (no result: Rad51 HR inh)
COCc1ccc(C(=O)NC2CCCc3c2cnn3-c2cc(C)cc(C)c2)s1 (stereo not drawn)	none (no result: WT yeast gro inh, Ins promoter up, Rad51 HR inh, Cl transport mod, Autophagy mod)
CCNCC(=O)Nc1ccc(N2CCOCC2)cc1	Autophagy mod active
O=C(COC(=O)Cc1ccccc1[N+](=O)[O-])NC1CCCC1	Autophagy mod active
Cc1ccc(C(=O)NCC(=O)OCC(=O)c2ccc(Br)s2)cc1	none (no result: WT yeast gro inh, Ins promoter up, Rad51 HR inh, Cl transport mod, Autophagy mod)
COc1ccc(-c2c(C)oc3c(CN4CCN(C)CC4)c(O)ccc3c2=O)cc1	Autophagy mod active
O=C(Nc1ccc2nc3n(c(=O)c2c1)CCCCC3)C(=O)N1CCN(c2ccc(F)cc2)CC1	none (no result: WT yeast gro inh, Ins promoter up, Rad51 HR inh, Cl transport mod, Autophagy mod)
O=C(N/N=C\c1ccc(-c2ccc([N+](=O)[O-])cc2)o1)c1ccc2c(c1)OCO2	Autophagy mod active
COc1ccc(Nc2nc3ccc(C)cc3cc2C#N)c(OC)c1	none
N=C(N)c1ccc(/C=C/c2ccc(C(=N)N)cc2O)cc1	SKKanGAS inh 100 (no result: WT yeast gro inh, Autophagy mod)
CNc1nc(NC#N)nc(SC)n1	none (no result: WT yeast gro inh, Autophagy mod)
Cc1ccc(NC2=C/C(=N/S(=O)(=O)c3cccs3)c3ccccc3C2=O)cc1C	none (no result: Rad51 HR inh)
O=C(Nc1ncc2c(n1)CC(c1ccco1)CC2=O)c1ccccc1 (stereo not drawn)	WT yeast gro inh 70.1 (no result: Rad51 HR inh, Cl transport mod)
Cc1ccc(NC(=O)CSc2nc(O)cc(=O)n2-c2ccc(C)cc2)cc1	SKKanGAS inh 77 (no result: WT yeast gro inh, Ins promoter up, Rad51 HR inh, Cl transport mod, Autophagy mod)
CCc1ccc(CCC(=O)Nc2sc3c(c2C#N)CCCC3)o1	Autophagy mod active
Cc1ccc(CSCC(=O)N(C)CC(=O)Nc2ccccc2C(F)(F)F)cc1	none (no result: WT yeast gro inh, Ins promoter up, Rad51 HR inh, Cl transport mod, Autophagy mod)
C=CC[C@]12C=C(OC)C(=O)C=C1O[C@@H](c1ccc3c(c1)OCO3)[C@H]2C	none (no result: WT yeast gro inh, Ins promoter up, Cl transport mod, Autophagy mod)
Cc1cc(N/N=C/c2ccccc2)nc(NCc2ccccc2)n1	WT yeast gro inh 61.8 (no result: Ins promoter up)
